# Key:
# [1] = test system: KM12; experiment: Antiproliferative activity against human KM12 cells after 48 hrs; assay type: functional; conditions: Homo sapiens, KM12, 48 h
# Outline: (§1)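 NCI 60-cell screen. Cells were grown in RPMI 1640 with 5% FBS and 2 mM L-glutamine, then plated at 5,000–40,000 cells/well according to doubling time and preincubated for 24 h at 37 °C in 5% CO2. Compounds were dissolved in DMSO at 400× the top final concentration and tested at five 10-fold dilutions from 10−4 to 10−8 M for 48 h. Growth was read spectrophotometrically; GI50 is 50% net protein reduction.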
# [2] = test system: MCF7; experiment: Drug level in human MCF7 cells at 10 uM per 10^6 cells after 0.5 hrs; assay type: ADME, cell-based; conditions: mcf7, 0.5 h
# Outline: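 MCF7 cells kept in RPMI 1640 with 10% fetal calf serum at 37 °C, 5% CO2, then treated with 10 μM analog. Intracellular analog measured over time by HPLC-MS in positive-ion MRM mode. Quantified against calibration curves made by spiking an artificial matrix with standards plus internal standard, using analyte/IS peak-area ratios and linear regression. Reported as pmol per 1×10^6 cells.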
# [3] = test system: SNB-19; experiment: Antiproliferative activity against human SNB19 cells after 48 hrs; assay type: functional; conditions: SNB-19, 48 h; outline: as §1
# [4] = test system: MCF7; experiment: Antiproliferative activity against human MCF7 cells after 48 hrs; assay type: functional, cell-based; conditions: MCF7, 48 h
# [5] = test system: UACC-257; experiment: Antiproliferative activity against human UACC257 cells after 48 hrs; assay type: functional; conditions: UACC-257, 48 h
# Outline: (§2)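 NCI 60-cell-line screen. Lines grown in RPMI 1640 with 5% fetal bovine serum and 2 mM L-glutamine, plated at 5,000–40,000 cells/well according to doubling time, left 24 h at 37 °C in 5% CO2. Drug stocks in DMSO at 400-fold the top final concentration. Five 10-fold dilutions, 10−4 to 10−8 M, incubated 48 h. Growth read spectrophotometrically as net protein; GI50 taken as 50% reduction.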
# [6] = test system: NCI-H322M; experiment: Antiproliferative activity against human NCI-H322M cells after 48 hrs; assay type: functional; outline: as §1
# [7] = test system: Hs-578T; experiment: Antiproliferative activity against human HS578T cells after 48 hrs; assay type: functional; outline: as §1
# [8] = test system: OVCAR-5; experiment: Antiproliferative activity against human OVCAR5 cells after 48 hrs; assay type: functional; conditions: OVCAR-5, 48 h; outline: as §1
# [9] = test system: M14; experiment: Antiproliferative activity against human M14 cells after 48 hrs; assay type: functional; conditions: M14, 48 h; outline: as §1
# [10] = test system: UACC-62; experiment: Antiproliferative activity against human UACC62 cells after 48 hrs; assay type: functional; conditions: UACC-62, 48 h; outline: as §2
# [11] = Antiproliferative activity against human HL60(TB) cells after 48 hrs; assay type: functional, HL-60(TB); conditions: HL-60, 48 h
# Outline: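 NCI 60-line panel screen: cells grown in RPMI 1640 with 5% fetal bovine serum and 2 mM L-glutamine, plated at 5,000–40,000 cells/well by doubling time, and preincubated 24 h at 37 °C in 5% CO2. Drugs were solubilised in DMSO at 400-fold the final maximum and tested at five 10-fold dilutions from 10−4 to 10−8 M for 48 h. Net protein was read spectrophotometrically, and the concentration giving 50% reduction was reported as log10 GI50.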
# [12] = test system: NCI-H226; experiment: Antiproliferative activity against human NCI-H226 cells after 48 hrs; assay type: functional; conditions: NCI-H226, 48 h; outline: as §1
# [13] = test system: OVCAR-8; experiment: Antiproliferative activity against human OVCAR8 cells after 48 hrs; assay type: functional; conditions: OVCAR-8, 48 h; outline: as §1
# [14] = test system: CAKI-1; experiment: Antiproliferative activity against human CAKI1 cells after 48 hrs; assay type: functional; conditions: CAKI-1, 48 h; outline: as §1
# [15] = test system: SNB-75; experiment: Antiproliferative activity against human SNB75 cells after 48 hrs; assay type: functional; conditions: SNB-75, 48 h; outline: as §1
# [16] = test system: HT-29; experiment: Antiproliferative activity against human HT29 cells after 48 hrs; assay type: functional; conditions: HT-29, 48 h; outline: as §1
# [17] = test system: HCT-15; experiment: Antiproliferative activity against human HCT15 cells after 48 hrs; assay type: functional; conditions: Homo sapiens, HCT-15, 48 h; outline: as §1
# [18] = test system: CCRF-CEM; experiment: Antiproliferative activity against human CCRF-CEM cells after 48 hrs; assay type: functional; outline: as §1
# [19] = test system: RXF 393; experiment: Antiproliferative activity against human RXF393 cells after 48 hrs; assay type: functional; conditions: RXF 393, 48 h; outline: as §1
# [20] = test system: T47D; experiment: Antiproliferative activity against human T47D cells after 48 hrs; assay type: functional; outline: as §2
# [21] = Antiproliferative activity against human […] cells after 48 hrs; assay type: functional; outline: as §1
# [22] = test system: SN12C; experiment: Antiproliferative activity against human SN12C cells after 48 hrs; assay type: functional; outline: as §1
# [23] = test system: OVCAR-3; experiment: Antiproliferative activity against human OVCAR-3 cells after 48 hrs; assay type: functional; conditions: OVCAR-3, 48 h; outline: as §1
# [24] = test system: IGROV-1; experiment: Antiproliferative activity against human IGROV1 cells after 48 hrs; assay type: functional; conditions: IGROV-1, 48 h; outline: as §1
# [25] = test system: SW-620; experiment: Antiproliferative activity against human SW620 cells after 48 hrs; assay type: functional; conditions: SW-620, 48 h; outline: as §2
# [26] = test system: SK-MEL-5; experiment: Antiproliferative activity against human SKMEL5 cells after 48 hrs; assay type: functional; conditions: SK-MEL-5, 48 h; outline: as §1
# [27] = test system: HOP-62; experiment: Antiproliferative activity against human HOP62 cells after 48 hrs; assay type: functional; conditions: HOP-62, 48 h; outline: as §1
# [28] = read-out: Log LC50 (the source's name) (converted)
smiles,measurement,setting,value
CCCCCCCCCCCCCCN[C@H](CO)[C@H](O)c1ccc([N+](=O)[O-])cc1.Cl,GI50,[1],1.86 µM
same,CC50,[1]; [28],6.17 µM
same,TGI,[1]; read-out: Log TGI (converted),3.39 µM
same,Drug uptake,[2],3600 pmol
same,GI50,[3],1.74 µM
same,TGI,[3]; read-out: Log TGI (converted),3.55 µM
same,GI50,[4],1.91 µM
same,TGI,[4]; read-out: Log TGI (converted),3.47 µM
same,GI50,[5],4.27 µM
same,CC50,[5]; [28],93.3 µM
same,TGI,[5]; read-out: Log TGI (converted),20.9 µM
same,GI50,[6],4.79 µM
same,CC50,[6]; [28],42.7 µM
same,TGI,[6]; read-out: Log TGI (converted),14.8 µM
same,GI50,[7],2.09 µM
same,LC50,[7],100 µM
same,TGI,[7]; read-out: Log TGI (converted),5.25 µM
same,GI50,[8],3.72 µM
same,CC50,[8]; [28],72.4 µM
same,TGI,[8]; read-out: Log TGI (converted),14.1 µM
same,GI50,[9],2.04 µM
same,LC50,[9],6.92 µM
same,TGI,[9]; read-out: Log TGI (converted),3.72 µM
same,GI50,[10],6.46 µM
same,LC50,[10],75.9 µM
same,TGI,[10]; read-out: Log TGI (converted),24 µM
same,GI50,[11],2.04 µM
same,LC50,[11],15.1 µM
same,TGI,[11]; read-out: Log TGI (converted),4.79 µM
same,GI50,[12],10.5 µM
same,CC50,[12]; [28],100 µM
same,TGI,[12]; read-out: Log TGI (converted),34.7 µM
same,GI50,[13],2.29 µM
same,CC50,[13]; [28],> 100 µM
same,TGI,[13]; read-out: Log TGI (converted),5.62 µM
same,GI50,[14],7.59 µM
same,CC50,[14]; [28],67.6 µM
same,TGI,[14]; read-out: Log TGI (converted),24 µM
same,GI50,[15],3.98 µM
same,CC50,[15]; [28],60.3 µM
same,TGI,[15]; read-out: Log TGI (converted),26.9 µM
same,GI50,[16],1.86 µM
same,TGI,[16]; read-out: Log TGI (converted),3.47 µM
same,GI50,[17],1.86 µM
same,TGI,[17]; read-out: Log TGI (converted),3.47 µM
same,GI50,[18],2 µM
same,TGI,[18]; read-out: Log TGI (converted),3.98 µM
same,GI50,[19],1.82 µM
same,CC50,[19]; [28],8.32 µM
same,TGI,[19]; read-out: Log TGI (converted),3.89 µM
same,GI50,[20],3.8 µM
same,CC50,[20]; [28],87.1 µM
same,TGI,[20]; read-out: Log TGI (converted),14.1 µM
same,GI50,[21],2 µM
same,LC50,[21],8.91 µM
same,TGI,[21]; read-out: Log TGI (converted),4.27 µM
same,GI50,[22],2.19 µM
same,LC50 (50% net cell kill),[22],> 100 µM
same,TGI,[22]; read-out: Log TGI (converted),4.79 µM
same,GI50,[23],8.13 µM
same,LC50,[23],100 µM
same,TGI,[23]; read-out: Log TGI (converted),30.9 µM
same,GI50,[24],1.91 µM
same,TGI,[24]; read-out: Log TGI (converted),3.63 µM
same,GI50,[25],2 µM
same,LC50 (concentration killing 50% of cells),[25],100 µM
same,TGI,[25]; read-out: Log TGI (converted),4.68 µM
same,GI50,[26],2.45 µM
same,CC50,[26]; [28],> 100 µM
same,TGI,[26]; read-out: Log TGI (converted),7.08 µM
same,GI50,[27],1.91 µM
same,CC50,[27]; [28],6.31 µM
same,TGI,[27]; read-out: Log TGI (converted),3.47 µM

# Reference: ChEMBL document CHEMBL1143122, “Novel analogs of D-e-MAPP and B13. Part 1: synthesis and evaluation as potential anticancer agents” (Bioorg Med Chem, 2008)
